Results reported in ChEMBL document CHEMBL4699629, “N-Hydroxyformamide LpxC inhibitors, their in vivo efficacy in a mouse Escherichia coli infection model, and their safety in a rat hemodynamic assay” (Bioorg Med Chem, 2020).
Converted amounts (≈) assume the structure as drawn.

Key:
[1] = target: T1, UDP-3-O-acyl-N-acetylglucosamine deacetylase (Pseudomonas aeruginosa (strain ATCC 15692 / PAO1 / 1C / PRS 101 / LMG12228), UniProt P47205); assay: Displacement of fluorescent ligand from Pseudomonas aeruginosa LpxC measured after 30 mins by fluorescence anisotrophy assay
T1 sequence (P47205 whole entry): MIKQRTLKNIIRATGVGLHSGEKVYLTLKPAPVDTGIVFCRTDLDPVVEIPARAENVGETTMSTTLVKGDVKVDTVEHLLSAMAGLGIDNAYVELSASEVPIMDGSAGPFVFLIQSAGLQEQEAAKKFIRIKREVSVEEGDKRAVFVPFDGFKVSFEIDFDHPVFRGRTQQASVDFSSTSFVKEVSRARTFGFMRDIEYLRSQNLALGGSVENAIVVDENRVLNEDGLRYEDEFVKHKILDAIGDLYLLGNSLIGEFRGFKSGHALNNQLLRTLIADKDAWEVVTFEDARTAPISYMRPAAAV

Escherichia coli [2] = assay: Antibacterial activity against Escherichia coli ATCC 25922 assessed as bacterial growth inhibition by CLSI based broth microdilution method; assay type: functional
How it was run: (§1)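 CLSI broth microdilution determination of MIC.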

[3] = Displacement of fluorescent ligand from Escherichia coli LpxC measured after 30 mins by fluorescence anisotrophy assay
How it was run: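 Well mixes of 2 nM ligand C ± 12.5 nM E. coli LpxC; inhibitor two-fold dilutions 10 µM to […]; 30 min ambient, anisotropy 540/590 nm; % inhibition vs no-enzyme min; Hill fit for IC50; artifact correction at high concentrations.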

Klebsiella pneumoniae = assay: Antibacterial activity against Klebsiella pneumoniae ATCC 700603 assessed as bacterial growth inhibition by CLSI based broth microdilution method; assay type: functional; how it was run: as §1
Pseudomonas aeruginosa = assay: Antibacterial activity against Pseudomonas aeruginosa PAO1 assessed as bacterial growth inhibition by CLSI based broth microdilution method; assay type: functional; how it was run: as §1
[4] = Solubility of the compound in 2.5% dextrose in sodium acetate buffer at pH 5; assay type: physicochemical
[5] = Chemical stability of the compound; assay type: physicochemical
[6] = Observed clearance in mouse at 200 mg/kg, sc; assay type: ADME, organism-based; details: in vivo
[7] = Clearance in Sprague-Dawley rat at 90 mg/kg, iv administered as single bolus dose by HPLC analysis; assay type: ADME, organism-based; details: in vivo
How it was run: (§2)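 Fasted male Sprague-Dawley rats given one IV tail-vein slow-push bolus of compound formulated at 90 mg/mL in 2.5% dextrose/20 mM acetate pH 5, 1 mL/kg; saphenous blood at selected times into K2EDTA for plasma.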

Acetylcholinesterase = Acetylcholinesterase (Homo sapiens, UniProt P22303); assay: Inhibition of human AchE expressed in HEK293 cells using acetylthiocholine as substrate by Ellman's method
How it was run: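 Purified recombinant enzyme in 0.1 M sodium phosphate pH 7.4 with 0.01% Triton X-100. Two-fold inhibitor dilutions from 300 µM to 0.29 µM plus zero, each held at 3% DMSO. Acetylthiocholine and Ellman's reagent added as a solution of 1.2 mM each; reaction started with 0.006 U/mL enzyme solution. A412 read every minute for 1 h, with a no-enzyme blank subtracted. Initial slopes give % inhibition; IC50 from a Hill-equation fit.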

[8] = AUC in mouse at 200 mg/kg, sc; assay type: ADME, organism-based; parameters: dose 200 mg/kg; details: in vivo
Escherichia coli [9] = assay: Antibacterial activity against Escherichia coli ARC6599 infected in cyclophosphamide-induced CD-1 mouse model of neutropenic thigh infection assessed as log10 reduction in CFU at 200 mg/kg, sc bid administered 2 hrs post-infection and measured after 24 hrs; assay type: functional
How it was run: (§3)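 Female CD-1 mice made neutropenic with cyclophosphamide IP, 150 mg/kg day -4 and 100 mg/kg day -1. Saline suspension from overnight plate, OD625 0.13, diluted; 100 µL i.m. into both rear thighs (actual 7.6×10^5 CFU/thigh). Dosing began 2 h post-infection, s.c. at 20 mL/kg in 5% DMSO plus 2.5% dextrose/20 mM acetate ([…]); 3 mice/group. Thighs harvested 26 h post-infection, homogenized in 2 mL saline, plated; mean and SD of log CFU.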

Escherichia coli [10] = assay: Antibacterial activity against Escherichia coli ARC6599 infected in sc dosed cyclophosphamide-induced CD-1 mouse model of neutropenic thigh infection assessed as reduction in CFU administered 2 hrs post-infection and measured after 24 hrs; assay type: functional, organism-based; how it was run: as §3
[11] = Volume of distribution at steady state in Sprague-Dawley rat at 90 mg/kg, iv administered as single bolus dose by HPLC analysis; assay type: ADME, organism-based; details: in vivo, read-out: Vdss; how it was run: as §2
[12] = Cmax in mouse at 200 mg/kg, sc; assay type: ADME, organism-based; parameters: route subcutaneous, dose 200 mg/kg; details: in vivo
[13] = Volume of distribution in mouse at 200 mg/kg, sc; assay type: ADME, organism-based; details: in vivo
[14] = Protein binding in mouse plasma assessed as unbound fraction after 7 hrs by LC-MS/MS-based rapid equilibrium dialysis method; assay type: ADME, cell-free
How it was run: (§4)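 Rapid equilibrium dialysis: plasma spiked to 5 µM final, dialysed against PBS at 37 °C for 7 h with 400 rpm shaking; both chambers protein-precipitated with acetonitrile/0.1% formic acid containing carbutamide internal standard, quantified by LC-MS/MS. fu = buffer/sample peak area ratio; recovery accepted between 70 and 130%.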

[15] = Protein binding in rat plasma assessed as unbound fraction after 7 hrs by LC-MS/MS-based rapid equilibrium dialysis method; assay type: ADME, cell-free; how it was run: as §4
[16] = Ratio of fAUC in mouse at 200 mg/kg, sc to MIC for antibacterial activity against Escherichia coli ARC6599 infected in cyclophosphamide-induced CD-1 mouse model of neutropenic thigh infection; assay type: ADME, organism-based; details: in vivo
Escherichia coli [17] = assay: Antibacterial activity against Escherichia coli ARC6599 infected in cyclophosphamide-induced CD-1 mouse model of neutropenic thigh infection assessed as log10 reduction in CFU at 200 mg/kg, sc qd administered 2 hrs post-infection and measured after 24 hrs; assay type: functional; how it was run: as §3

Sequence of Acetylcholinesterase (P22303 whole entry): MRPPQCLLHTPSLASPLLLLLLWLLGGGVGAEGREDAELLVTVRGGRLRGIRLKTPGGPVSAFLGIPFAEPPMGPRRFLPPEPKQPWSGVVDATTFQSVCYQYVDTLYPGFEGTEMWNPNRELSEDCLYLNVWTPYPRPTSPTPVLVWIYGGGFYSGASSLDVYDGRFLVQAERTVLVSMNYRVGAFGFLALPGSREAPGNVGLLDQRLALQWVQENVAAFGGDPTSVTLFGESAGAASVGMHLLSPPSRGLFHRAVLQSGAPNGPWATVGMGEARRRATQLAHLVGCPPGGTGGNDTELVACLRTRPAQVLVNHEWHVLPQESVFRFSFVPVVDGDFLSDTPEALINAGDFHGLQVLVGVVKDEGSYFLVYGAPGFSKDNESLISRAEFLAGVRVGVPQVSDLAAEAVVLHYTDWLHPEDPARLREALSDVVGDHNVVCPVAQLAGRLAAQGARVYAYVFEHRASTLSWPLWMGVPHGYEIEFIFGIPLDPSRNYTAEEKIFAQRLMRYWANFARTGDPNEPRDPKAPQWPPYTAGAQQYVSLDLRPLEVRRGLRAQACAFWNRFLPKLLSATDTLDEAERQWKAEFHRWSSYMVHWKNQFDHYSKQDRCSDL

O=CN(O)CCn1cnc2cc(C#Cc3ccc(CN4CCOCC4)cc3)ccc21
IC50 [1]: 1100 nM
MIC (Escherichia coli [2]): 16 µg/mL (≈ 39.6 µM)
IC50 [3]: 82 nM

O=C(CNC(=O)c1ccc(C#Cc2ccc(CN3CCOCC3)cc2)cc1)NO
MIC (Klebsiella pneumoniae): > 64 µg/mL
MIC (Pseudomonas aeruginosa): 64 µg/mL (≈ 163 µM)
IC50 [1]: 63 nM
MIC (Escherichia coli [2]): 16 µg/mL (≈ 40.7 µM)
IC50 [3]: 21 nM

O=CN(O)CCN1C(=O)Cc2cc(C#Cc3ccc(CN4CCOCC4)cc3)ccc21
IC50 [1]: 170 nM
MIC (Escherichia coli [2]): 4 µg/mL (≈ 9.54 µM)
IC50 [3]: 25 nM

CC(Cn1nnc2cc(C#Cc3ccc(CN4CCOCC4)cc3)ccc21)N(O)C=O (stereo not drawn)
IC50 [1]: 14 nM
MIC (Escherichia coli [2]): 2 µg/mL (≈ 4.77 µM)

CSC(Cn1nnc2cc(C#Cc3ccc(CN4CCOCC4)cc3)ccc21)N(O)C=O (stereo not drawn)
IC50 [1]: 1.3 nM
MIC (Escherichia coli [2]): 0.25 µg/mL (≈ 0.554 µM)
IC50 [3]: < 10 nM

CS[C@@H](Cn1nnc2cc(C#Cc3ccc(CN4CC5(C4)C[S+]([O-])C5)cc3)ccc21)N(O)C=O.O=C(O)C(F)(F)F
solubility [4]: > 200 mg/mL

CCOC(Cn1nnc2cc(C#Cc3ccc(CN4CCOCC4)cc3)ccc21)N(O)C=O (stereo not drawn)
Stabilty [5]: Unstable
IC50 [1]: 41 nM
MIC (Escherichia coli [2]): 2 µg/mL (≈ 4.45 µM)
IC50 [3]: 22 nM

CC[C@@H]([C@@H](CC(C)O)c1n[nH]c2cc(C#Cc3ccc(CN4CCOCC4)cc3)ccc12)N(O)C=O (mixture of isomers)
MIC (Klebsiella pneumoniae): 32 µg/mL
MIC (Pseudomonas aeruginosa): 16 µg/mL
IC50 [1]: 2.5 nM
MIC (Escherichia coli [2]): 1 µg/mL
IC50 [3]: < 10 nM

CS[C@H](Cn1nnc2cc(C#Cc3ccc(CN4CCOCC4)cc3)ccc21)N(O)C=O
IC50 [1]: 21 nM
MIC (Escherichia coli [2]): 4 µg/mL (≈ 8.86 µM)
IC50 [3]: 41 nM

O=CN(O)CCn1nnc2cc(C#Cc3ccc(CN4CCOCC4)cc3)ccc21
IC50 [1]: 44 nM
MIC (Escherichia coli [2]): 4 µg/mL (≈ 9.87 µM)
IC50 [3]: 20 nM

O=CN(O)CCn1ccc2cc(C#Cc3ccc(CN4CCOCC4)cc3)ccc21
IC50 [1]: 45 nM
MIC (Escherichia coli [2]): 2 µg/mL (≈ 4.96 µM)
IC50 [3]: 10 nM

O=CN(O)CCc1nnn2cc(C#Cc3ccc(CN4CCOCC4)cc3)ccc12
IC50 [1]: 37 nM
MIC (Escherichia coli [2]): 4 µg/mL (≈ 9.87 µM)
IC50 [3]: 15 nM

COC(Cn1nnc2cc(C#Cc3ccc(CN4CCOCC4)cc3)ccc21)N(O)C=O (stereo not drawn)
Stabilty [5]: Unstable
IC50 [1]: 7.3 nM
MIC (Escherichia coli [2]): 0.25 µg/mL (≈ 0.574 µM)
IC50 [3]: < 10 nM

O=CN(O)C(CO)Cn1nnc2cc(C#Cc3ccc(CN4CCOCC4)cc3)ccc21 (stereo not drawn)
IC50 [1]: 61 nM
MIC (Escherichia coli [2]): 2 µg/mL (≈ 4.59 µM)
IC50 [3]: 42 nM

O=CN(O)CCc1nnc2cc(C#Cc3ccc(CN4CCOCC4)cc3)ccn12
IC50 [1]: 280 nM
MIC (Escherichia coli [2]): 16 µg/mL (≈ 39.5 µM)
IC50 [3]: 54 nM

O=CN(O)CCn1ncc2cc(C#Cc3ccc(CN4CCOCC4)cc3)ccc21
IC50 [1]: 64 nM
MIC (Escherichia coli [2]): 4 µg/mL (≈ 9.89 µM)
IC50 [3]: 28 nM

O=CN(O)CCn1ccc2nc(C#Cc3ccc(CN4CCOCC4)cc3)ccc21
IC50 [1]: 1000 nM
MIC (Escherichia coli [2]): 32 µg/mL (≈ 79.1 µM)
IC50 [3]: 170 nM

O=CN(O)CCn1ccc2cc(C#Cc3ccc(CN4CCOCC4)cc3)ncc21
IC50 [1]: 1000 nM
MIC (Escherichia coli [2]): 64 µg/mL (≈ 158 µM)
IC50 [3]: 740 nM

CCC(Cn1nnc2cc(C#Cc3ccc(CN4CCOCC4)cc3)ccc21)N(O)C=O (stereo not drawn)
IC50 [1]: 2.4 nM
MIC (Escherichia coli [2]): 1 µg/mL (≈ 2.31 µM)
IC50 [3]: < 10 nM

C[C@@H](O)[C@H](NC(=O)c1ccc(C#Cc2ccc(CN3CCOCC3)cc2)cc1)C(=O)NO
MIC (Klebsiella pneumoniae): 2 µg/mL (≈ 4.57 µM)
MIC (Pseudomonas aeruginosa): 1 µg/mL (≈ 2.29 µM)
MIC (Escherichia coli [2]): 0.13 µg/mL (≈ 0.297 µM)
IC50 [3]: < 10 nM

CCSC(Cn1nnc2cc(C#Cc3ccc(CN4CCOCC4)cc3)ccc21)N(O)C=O (stereo not drawn)
IC50 [1]: 5.4 nM
MIC (Escherichia coli [2]): 0.5 µg/mL (≈ 1.07 µM)
IC50 [3]: < 10 nM

CS[C@@H](Cn1nnc2cc(C#Cc3ccc(CN4CCOCC4)cc3)ccc21)N(O)C=O
CL [6]: 80 mL/min/kg
clearance [7]: 33.3 mL/min/kg
IC50 (Acetylcholinesterase): 3500 nM
MIC (Klebsiella pneumoniae): 4 µg/mL (≈ 8.86 µM)
AUC [8]: 34800 ng·h/mL
Activity (Escherichia coli [9]): >3.2 log10CFU
MIC (Pseudomonas aeruginosa): 4 µg/mL (≈ 8.86 µM)
Activity (Escherichia coli [10]): Dose-dependent effect
IC50 [1]: < 1 nM
Vd [11]: 0.58 L/kg
Cmax [12]: 21500 ng/mL
Vd [13]: 10.1 L/kg
fraction unbound at 7 h [14]: 0.09
fraction unbound at 7 h [15]: 0.03
MIC (Escherichia coli [2]): 0.13 µg/mL (≈ 0.288 µM)
fAUC/MIC [16]: 104
IC50 [3]: < 10 nM
Activity (Escherichia coli [17]): 2 log10CFU

O=CN(O)CCCc1ccc(C#Cc2ccc(CN3CCOCC3)cc2)cc1
IC50 [1]: 63 nM
MIC (Escherichia coli [2]): 32 µg/mL (≈ 84.6 µM)
IC50 [3]: 21 nM

CCC(Cc1n[nH]c2cc(C#Cc3ccc(CN4CCOCC4)cc3)ccc12)N(O)C=O (stereo not drawn)
MIC (Klebsiella pneumoniae): > 64 µg/mL
MIC (Pseudomonas aeruginosa): > 64 µg/mL
IC50 [1]: 10 nM
MIC (Escherichia coli [2]): 4 µg/mL (≈ 9.25 µM)
IC50 [3]: 19 nM
